This is an account of results in ChEMBL document CHEMBL1671655, “Anidulafungin is fungicidal and exerts a variety of postantifungal effects against Candida albicans, C. glabrata, C. parapsilosis, and C. krusei isolates” (2009).

Test [1] concerns Nakaseomyces glabratus. Description: Fungicidal activity against Candida glabrata isolate 1 assessed as log reduction in bacterial count at MIC after 48 hrs by time-kill analysis. The class given is functional. The conditions noted are these: isolate 1, 48 h. Summed up:
(§1)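 Isolates subcultured twice on SDA, suspended to 0.5 McFarland, giving ~1 x 10^5 to 5 x 10^5 CFU/ml in MOPS-buffered RPMI 1640 (pH 7.0) with or without drug at multiples of MIC (MIC by CLSI M27-A3). Tubes shaken at 35°C with continuous drug. Sampled at 0–48 h, diluted 10-fold and plated on SDA; CFU counted after 48 h at 35°C. Run twice per isolate; means.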

Test [2] relates to Candida albicans. Description: Antifungal activity against Candida albicans isolate 1 assessed as time period for bacterial growth inhibition at 16 times MIC after 1 hr drug exposure. The class given is functional. Summed up: (§2)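 Inoculum of about 1 x 10^5 to 5 x 10^5 CFU/ml in MOPS-buffered RPMI (pH 7.0), shaken at 35°C and exposed to drug for 1 h. Cells then washed and centrifuged three times and resuspended in drug-free warm RPMI. Samples plated on SDA at 0, 2, 4, 8, 12, 24 and 48 h, with CFU counted after 48 h at 35°C. Run twice per isolate; values are means.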

In test [3] the test system is Candida albicans. Description: Increase in susceptibility to calcofluor white in Candida albicans isolate 1 assessed as cell wall damage at MIC after 1 hr relative to control. The class given is functional, organism-based. Summed up:
(§3)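 Cells recovered 8 h after a 1-h drug exposure were grown to exponential phase in YPD with 1% glucose and adjusted to OD599 0.1. Undiluted and 10-fold serially diluted cultures were spotted onto YPD plates containing calcofluor white, then incubated at 30°C for 72 h. Growth compared with no-drug control cells; triplicate.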

The subject of test [4] is Candida parapsilosis. Description: Increase in susceptibility to calcofluor white in Candida parapsilosis isolate A assessed as cell wall damage at 4 times MIC after 1 hr relative to control. The class given is functional, organism-based. Summed up: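 Candida given a 1-h anidulafungin pulse in MOPS-buffered RPMI 1640 (pH 7.0) at 35°C, washed three times by centrifugation, and regrown drug-free. Cells collected 8 h later, grown in YPD with 1% glucose to exponential phase, and set to OD599 0.1. Undiluted culture and 10-fold dilutions (4 µl) spotted on YPD plates with calcofluor white, then 30°C for 72 h. Triplicate; compared with no-drug cells.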

Test [5] relates to Candida albicans. Description: Increase in susceptibility to SDS in Candida albicans isolate 1 assessed as cell wall damage at MIC after 1 hr relative to control. The class given is functional, organism-based. The method in brief:
(§4)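 Cells recovered 8 h after a 1-h drug exposure were grown in YPD with 1% glucose to exponential phase and adjusted to OD599 0.1. Undiluted culture and 10-fold serial dilutions were spotted onto YPD plates containing SDS (0.01 to 0.04%), then incubated 72 h at 30°C. Growth compared with unexposed control cells; triplicate.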

The test system of test [6] is Nakaseomyces glabratus. Description: Antifungal activity against Candida glabrata isolate 1 coincubated with mouse J774 macrophages assessed as macrophage induced bacterial cell killing at 4 times MIC (reference value: 12 +/- 10 %). The class given is functional.
Test [7] concerns Candida albicans. Description: Fungicidal activity against Candida albicans isolate 2 assessed as log reduction in bacterial count at 4 times MIC after 48 hrs by time-kill analysis. Particulars: isolate 2, 48 h. The class given is functional. Summed up: as §1
Test [8] has as its system Pichia kudriavzevii. Description: Increase in susceptibility to SDS in Candida krusei isolate ATCC 6258 assessed as cell wall damage at 4 times MIC after 1 hr relative to control. The class given is functional, organism-based. The method in brief:
as §4

The test system of test [9] is Pichia kudriavzevii. Description: Fungicidal activity against Candida krusei isolate ATCC 6258 assessed as log reduction in bacterial count at 16 times MIC after 48 hrs by time-kill analysis. The class given is functional. The conditions noted are these: isolate ATCC 6258, 48 h. The method in brief: as §1
The subject of test [10] is Candida albicans. Description: Antifungal activity against Candida albicans ATCC 90028 assessed as time period for bacterial growth inhibition at 16 times MIC after 1 hr drug exposure. The class given is functional. Summed up: as §2
In test [11] the test system is Pichia kudriavzevii. Description: Antifungal activity against Candida krusei isolate ATCC 6258 assessed as time period for bacterial growth inhibition at 4 times MIC after 1 hr drug exposure. The class given is functional. The method in brief:
as §2

For test [12], the system named is Candida parapsilosis. Description: Fungicidal activity against Candida parapsilosis isolate 1 assessed as log reduction in bacterial count at 16 times MIC after 48 hrs by time-kill analysis. Particulars: Lodderomyces parapsilosis, isolate 1, 48 h. The class given is functional. Summed up:
as §1

In test [13] the test system is Candida albicans. Description: Antifungal activity against Candida albicans by NCCLS M27A broth microdilution method. The class given is functional.
For test [14], the system named is Nakaseomyces glabratus. Description: Antifungal activity against Candida glabrata isolate 1 assessed as time period for bacterial growth inhibition at 16 times MIC after 1 hr drug exposure. The class given is functional. Summed up:
as §2

In test [15] the test system is Candida parapsilosis. Description: Antifungal activity against Candida parapsilosis isolate A by CLSI M27-A3 broth microdilution method. The class given is functional. Particulars: Lodderomyces parapsilosis. Summed up: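 CLSI M27-A3 broth microdilution in RPMI 1640 buffered to pH 7.0 with MOPS. Starting inoculum 0.5 x 10^3 to 2.5 x 10^3 cells/ml, incubated at 35°C. MIC read as the lowest concentration giving >50% growth reduction versus control. Each isolate tested on at least three occasions.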

Test [16] deals with Candida parapsilosis. Description: Fungicidal activity against Candida parapsilosis isolate 1 assessed as log reduction in bacterial count at 4 times MIC after drug exposure for 1 hr followed by washout measured after 48 hrs in the absence of drug by PAFE study. The class given is functional. Particulars: Lodderomyces parapsilosis. The method in brief: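 Inoculum about 1 x 10^5 to 5 x 10^5 CFU/ml in RPMI 1640 (MOPS, pH 7.0) with drug, shaken at 35°C for 1 h. Cells were then washed and centrifuged at 1,400 x g for 10 min (3 cycles) and resuspended in warm drug-free RPMI. Samples plated on SDA at 0, 2, 4, 8, 12, 24 and 48 h; CFU counted after 48 h at 35°C. Run twice per isolate; means.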

The subject of test [17] is Nakaseomyces glabratus. Description: Fungicidal activity against Candida glabrata isolate 1 assessed as log reduction in bacterial count at 4 times MIC after 48 hrs by time-kill analysis. The class given is functional. The conditions noted are these: isolate 1, 48 h. The method in brief:
as §1

The test system of test [18] is Nakaseomyces glabratus. Description: Antifungal activity against Candida glabrata isolate 1 assessed as time period for bacterial growth inhibition at 4 times MIC after 1 hr drug exposure. The class given is functional. Summed up:
as §2

In test [19] the test system is Candida parapsilosis. Description: Fungicidal activity against Candida parapsilosis isolate 1 assessed as log reduction in bacterial count at MIC after 48 hrs by time-kill analysis. The class given is functional. The conditions noted are these: Lodderomyces parapsilosis, isolate 1, 48 h. The method in brief:
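Isolates subcultured twice on SDA, then suspended to 0.5 McFarland and diluted into RPMI 1640 (MOPS, pH 7.0) with or without anidulafungin, giving about 1 x 10^5 to 5 x 10^5 CFU/ml. Tubes were shaken at 35°C. Samples were taken at 0, 2, 4, 8, 12, 24 and 48 h, serially diluted 10-fold, plated on SDA, and CFU counted after 48 h at 35°C. Each isolate was run twice; mean values.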

Test [20] has as its system Nakaseomyces glabratus. Description: Antifungal activity against Candida glabrata isolate 3 assessed as time period for bacterial growth inhibition at 4 times MIC after 1 hr drug exposure. The class given is functional. The method in brief: as §2
In test [21] the test system is Candida albicans. Description: Increase in susceptibility to calcofluor white in Candida albicans isolate 1 assessed as cell wall damage at 4 times MIC after 1 hr relative to control. The class given is functional, organism-based. The method in brief: as §3
For test [22], the system named is Nakaseomyces glabratus. Description: Fungicidal activity against Candida glabrata isolate 2 assessed as log reduction in bacterial count at 4 times MIC after 48 hrs by time-kill analysis. The conditions noted are these: isolate 2, 48 h. The class given is functional. Summed up:
as §1

In brackets after ≈: the same amount, converted by molar mass. Activity calls are given as the source filed them. The calls are words filed in the database; no cut-off is given here. Starred links: 1 amine or outer side, 2 acyl side, 3 side chain; linkers in the order of their positions; H or OH if unused. Positions of bridges follow the written chain, without caps; N, C: chain ends. Non-standard residues stand in square brackets, D forms with d. Residues, ends and D or L forms follow the SMILES beside them. *: point of attachment. pTerphenylCO(4''-OnC5H11) = CCCCCOc1ccc(-c2ccc(-c3ccc(C(=O)*)cc3)cc2)cc1; Orn(4R-OH,5R-OH) = O=C([C@H](C[C@@H](O)[C@@H](O)N[*:3])N[*:1])[*:2]; hTyr(3S-OH,4S-OH) = N[C@H](C(=O)O)[C@H](O)[C@@H](O)c1ccc(O)cc1; Pro(3S-OH,4S-Me) = C[C@H]1CN[C@H](C(=O)O)[C@H]1O; Hyp = O=C(O)[C@@H]1C[C@@H](O)CN1

Consider `CCCCCOc1ccc(-c2ccc(-c3ccc(C(=O)N[C@H]4C[C@@H](O)[C@@H](O)NC(=O)[C@@H]5[C@@H](O)[C@@H](C)CN5C(=O)[C@H]([C@@H](C)O)NC(=O)[C@H]([C@H](O)[C@@H](O)c5ccc(O)cc5)NC(=O)[C@@H]5C[C@@H](O)CN5C(=O)[C@H]([C@@H](C)O)NC4=O)cc3)cc2)cc1` [ANIDULAFUNGIN] ({pTerphenylCO(4''-OnC5H11)}-[Orn(4R-OH,5R-OH)]T[Hyp][hTyr(3S-OH,4S-OH)]T[Pro(3S-OH,4S-Me)]; lactam 1-C), for which the log reduction in the test on Nakaseomyces glabratus [1] is 1.8 log CFU/ml; with Candida albicans [7], 2.33 log CFU/ml; in the test with Pichia kudriavzevii [9] it was 3.2 log CFU/ml; in the test on Candida parapsilosis [12], 3.47 log CFU/ml; with Candida parapsilosis [16], 2.46; with Nakaseomyces glabratus [17] it was 2.77 log CFU/ml. Also, the log reduction with Candida parapsilosis [19] was found to be 1.65 log CFU/ml; in the test on Nakaseomyces glabratus [22] it was 1.87 log CFU/ml. In addition, the Time with Candida albicans [2], with Candida albicans [10], in the test on Pichia kudriavzevii [11], in the test with Nakaseomyces glabratus [14], with Nakaseomyces glabratus [18] and in the test on Nakaseomyces glabratus [20] was 8 h each time. In addition, the result with Candida albicans [3], with Candida parapsilosis [4], in the test with Candida albicans [5], in the test with Pichia kudriavzevii [8] and in the test on Candida albicans [21] was Active. Also, in the test with Nakaseomyces glabratus [6], the “inhibition (INH)” value worked out at 33%. The compound further gave an MIC90 against Candida albicans [13] of 0.06 µg/mL (≈ 0.0526 µM). Also, the MIC in the test with Candida parapsilosis [15] was 2 µg/mL (≈ 1.75 µM).
